Reference: ChEMBL document CHEMBL1154095, “Separation of alpha-glucosidase-inhibitory and liver X receptor-antagonistic activities of phenethylphenyl phthalimide analogs and generation of LXRalpha-selective antagonists” (Bioorg Med Chem, 2009)
The source made the active and inactive calls. The rule behind the calls is not given here.

Experiments:
[1] = Inhibition of Saccharomyces sp. alpha-glucosidase assessed as p-nitrophenol release
In short: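 Yeast alpha-glucosidase at 0.2 mU/mL in 10 mM phosphate buffer pH 7.0 was preincubated with compound (1% v/v DMSO final) for 10 min at 37 °C. pNPG substrate (final 0.2 mM) was then added and incubated 10 min at 37 °C. The reaction was basified with Na2CO3, and released p-nitrophenol was read at A405. Triplicates, repeated at least twice, normalized averages, IC50.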

[2] = biological target: T1, Oxysterols receptor LXR-alpha (Homo sapiens, UniProt Q13133); test: Antagonist activity at human LXRalpha expressed in HEK293 cells assessed as inhibition of beta-galactosidase activity by luciferase reporter gene assay; assay type: functional, cell-based
T1 sequence (Q13133 whole entry): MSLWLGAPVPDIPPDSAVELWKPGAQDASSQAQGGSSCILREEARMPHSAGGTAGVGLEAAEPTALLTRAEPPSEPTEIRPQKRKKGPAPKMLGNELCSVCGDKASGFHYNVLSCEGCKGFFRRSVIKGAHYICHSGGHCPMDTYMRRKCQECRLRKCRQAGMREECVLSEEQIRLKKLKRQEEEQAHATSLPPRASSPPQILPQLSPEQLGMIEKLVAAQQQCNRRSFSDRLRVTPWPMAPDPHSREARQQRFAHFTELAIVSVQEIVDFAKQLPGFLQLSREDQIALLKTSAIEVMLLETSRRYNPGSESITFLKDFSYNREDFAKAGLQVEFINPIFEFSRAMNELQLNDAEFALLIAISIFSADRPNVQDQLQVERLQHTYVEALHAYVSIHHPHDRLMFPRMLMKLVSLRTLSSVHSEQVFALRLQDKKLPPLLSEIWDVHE

[3] = biological target: T2, Oxysterols receptor LXR-beta (Homo sapiens, UniProt P55055); test: Antagonist activity at human LXRbeta expressed in HEK293 cells assessed as inhibition of beta-galactosidase activity by luciferase reporter gene assay; assay type: functional, cell-based
T2 sequence (P55055 whole entry): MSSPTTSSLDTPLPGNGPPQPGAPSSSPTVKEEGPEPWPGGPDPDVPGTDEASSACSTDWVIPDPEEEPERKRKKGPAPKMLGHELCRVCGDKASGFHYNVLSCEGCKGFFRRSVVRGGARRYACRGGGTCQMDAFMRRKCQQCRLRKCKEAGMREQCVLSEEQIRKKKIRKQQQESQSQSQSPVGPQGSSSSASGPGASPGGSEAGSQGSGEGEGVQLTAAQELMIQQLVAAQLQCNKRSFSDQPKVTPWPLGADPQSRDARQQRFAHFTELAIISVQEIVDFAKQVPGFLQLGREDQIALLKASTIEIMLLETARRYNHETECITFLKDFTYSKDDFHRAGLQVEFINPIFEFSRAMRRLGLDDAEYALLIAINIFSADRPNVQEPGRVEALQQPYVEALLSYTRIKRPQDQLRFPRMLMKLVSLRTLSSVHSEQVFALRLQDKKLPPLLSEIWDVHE

[4] = biological target: Liver X receptor (LXR alpha AND LXR beta) (Homo sapiens) (UniProt Q13133+P55055); test: Selectivity ratio of IC50 for human LXRbeta over IC50 for human LXRalpha; assay type: protein assay
Saccharomyces sp. = test: Inhibition of Saccharomyces sp. alpha-glucosidase by non-competitive Lineweaver-Burke analysis

IC50 [1] [µM]	IC50 [2] [µM]	IC50 [3] [µM]	Selectivity Index [4]	Selectivity ratio [4]	Activity (Saccharomyces sp.)	SMILES
21	3.9	> 30	–	–	–	O=C1c2c(Cl)c(Cl)c(Cl)c(Cl)c2C(=O)N1c1ccc(CCc2cccc(O)c2)cc1
> 100	2.4	3.5	–	–	–	COc1cccc(CCc2ccc(N3C(=O)c4ccccc4C3=O)cc2)c1
69	4.2	> 30	–	–	–	COc1cccc(CCc2cccc(N3C(=O)c4c(Cl)c(Cl)c(Cl)c(Cl)c4C3=O)c2)c1
> 100	1.7	> 3	–	–	–	O=C1c2ccccc2C(=O)N1c1ccc(CCc2ccc(O)c(O)c2)cc1
> 100	9.8	> 30	–	–	–	O=C1c2ccccc2C(=O)N1c1ccccc1CCc1ccc(O)c(O)c1
> 100	–	–	–	–	–	O=C1c2ccccc2C(=O)N1c1cccc(CCc2ccccc2)c1
> 100	0.2	> 30	> 150	–	–	COc1ccc(CCc2ccc(N3C(=O)c4ccccc4C3=O)cc2)cc1
–	–	–	–	11	–	c1cc2cc(c1)Oc1ccc(cc1)CCc1ccccc1-c1ccc(cc1)CC2
> 100	8.8	> 30	–	–	–	COc1ccc(CCc2ccc(N3C(=O)c4c(Cl)c(Cl)c(Cl)c(Cl)c4C3=O)cc2)cc1
40	> 20	14	–	–	–	COc1ccc(/C=C/c2ccc(N3C(=O)c4c(Cl)c(Cl)c(Cl)c(Cl)c4C3=O)cc2)cc1OC
> 100	–	–	–	–	–	O=C1c2ccccc2C(=O)N1c1ccc(CCc2ccccc2)cc1
> 100	–	–	–	–	–	COc1ccc(CCc2ccccc2N2C(=O)c3ccccc3C2=O)cc1OC
50	2.6	> 30	–	–	–	O=C1c2c(Cl)c(Cl)c(Cl)c(Cl)c2C(=O)N1c1cccc(CCc2cccc(O)c2)c1
20	15	17	–	–	–	O=C1c2c(Cl)c(Cl)c(Cl)c(Cl)c2C(=O)N1c1ccccc1CCc1ccc(O)c(O)c1
31	> 30	> 30	–	–	–	O=C1c2c(Cl)c(Cl)c(Cl)c(Cl)c2C(=O)N1c1cccc(/C=C/c2ccccc2)c1
> 100	3.7	> 30	–	–	–	O=C1c2c(Cl)c(Cl)c(Cl)c(Cl)c2C(=O)N1c1cccc(CCc2ccc(O)cc2)c1
83	> 30	> 30	–	–	–	COc1ccc(CCc2cccc(N3C(=O)c4c(Cl)c(Cl)c(Cl)c(Cl)c4C3=O)c2)cc1OC
90	> 30	> 30	–	–	–	O=C1c2ccccc2C(=O)N1c1ccc(/C=C/c2ccccc2)cc1
> 100	5.1	> 30	–	–	–	O=C1c2c(Cl)c(Cl)c(Cl)c(Cl)c2C(=O)N1c1ccc(CCc2ccc(O)c(O)c2)cc1
27	> 30	> 30	–	–	–	COc1ccc(/C=C/c2cccc(N3C(=O)c4c(Cl)c(Cl)c(Cl)c(Cl)c4C3=O)c2)cc1OC

IC50 [1] [µM]	IC50 [2] [µM]	IC50 [3] [µM]	Selectivity Index [4]	Selectivity ratio [4]	Activity (Saccharomyces sp.)	SMILES
13	6.6	> 30	–	–	–	O=C1c2c(Cl)c(Cl)c(Cl)c(Cl)c2C(=O)N1c1cccc(/C=C/c2ccc(O)c(O)c2)c1
> 100	> 3	> 3	–	–	–	O=C1c2c(Cl)c(Cl)c(Cl)c(Cl)c2C(=O)N1c1ccccc1CCc1ccccc1
23	> 30	> 30	–	–	–	O=C1c2c(Cl)c(Cl)c(Cl)c(Cl)c2C(=O)N1c1ccc(CCc2ccc(O)cc2)cc1
16.2	–	–	–	–	–	O=C1c2ccccc2C(=O)N1c1ccccc1CCc1ccccc1
> 100	> 30	> 30	–	–	–	O=C1c2c(Cl)c(Cl)c(Cl)c(Cl)c2C(=O)N1c1cccc(CCc2ccccc2)c1
23	6.3	21	–	–	–	O=C1c2c(Cl)c(Cl)c(Cl)c(Cl)c2C(=O)N1c1cccc(CCc2ccc(O)c(O)c2)c1
18	> 30	> 30	–	–	Active	COc1ccc(CCc2ccc(N3C(=O)c4c(Cl)c(Cl)c(Cl)c(Cl)c4C3=O)cc2)cc1OC
> 100	3.8	> 30	–	–	–	COc1ccc(/C=C/c2ccc(N3C(=O)c4ccccc4C3=O)cc2)cc1OC
65	6.9	> 30	–	–	–	COc1cccc(CCc2ccc(N3C(=O)c4c(Cl)c(Cl)c(Cl)c(Cl)c4C3=O)cc2)c1
> 100	7.5	> 30	–	–	–	O=C1c2ccccc2C(=O)N1c1ccc(CCc2cccc(O)c2)cc1
17	> 30	> 30	–	–	–	O=C1c2c(Cl)c(Cl)c(Cl)c(Cl)c2C(=O)N1c1ccc(CCc2ccccc2)cc1
21	> 30	> 30	–	–	–	O=C1c2c(Cl)c(Cl)c(Cl)c(Cl)c2C(=O)N1c1ccc(/C=C/c2ccccc2)cc1
> 100	> 30	> 30	–	–	–	COc1ccc(CCc2cccc(N3C(=O)c4ccccc4C3=O)c2)cc1OC
> 100	2.7	> 30	–	–	–	O=C1c2c(Cl)c(Cl)c(Cl)c(Cl)c2C(=O)N1c1ccc(/C=C/c2ccc(O)c(O)c2)cc1
> 100	6.1	7.7	–	–	–	COc1ccc(CCc2ccccc2N2C(=O)c3c(Cl)c(Cl)c(Cl)c(Cl)c3C2=O)cc1OC
49	5.5	> 30	–	–	–	COc1ccc(CCc2cccc(N3C(=O)c4c(Cl)c(Cl)c(Cl)c(Cl)c4C3=O)c2)cc1
> 100	4.8	4.3	–	–	–	COc1ccc(CCc2ccc(N3C(=O)c4ccccc4C3=O)cc2)cc1OC
38	6.1	7.6	–	–	–	O=C1c2ccccc2C(=O)N1c1cccc(CCc2ccc(O)c(O)c2)c1
> 100	1.6	> 1	–	–	–	O=C1c2ccccc2C(=O)N1c1ccc(/C=C/c2ccc(O)c(O)c2)cc1
> 100	2.9	> 30	–	–	–	O=C1c2ccccc2C(=O)N1c1ccc(CCc2ccc(O)cc2)cc1
